Screening results: PubChem BioAssay, Sanford-Burnham Center for Chemical Genomics
Hits are enriched below; roughly 1.5% of the tested compounds scored in any of these assays.
APJ ag: APJ receptor agonism. activation, % at 20 µM. P35414. AID 2520. actives 0.11% (n = 330,000). CHO-K1 APJ PathHunter beta-arrestin, luminescence; 0% DMSO wells, 100% apelin;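 active = activation more than six SD over the plate average, tested at 20 µM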;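 also: 0% = DMSO alone and 100% = apelin-13 at 10 nM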
Target sequence (P35414 whole entry, looked up): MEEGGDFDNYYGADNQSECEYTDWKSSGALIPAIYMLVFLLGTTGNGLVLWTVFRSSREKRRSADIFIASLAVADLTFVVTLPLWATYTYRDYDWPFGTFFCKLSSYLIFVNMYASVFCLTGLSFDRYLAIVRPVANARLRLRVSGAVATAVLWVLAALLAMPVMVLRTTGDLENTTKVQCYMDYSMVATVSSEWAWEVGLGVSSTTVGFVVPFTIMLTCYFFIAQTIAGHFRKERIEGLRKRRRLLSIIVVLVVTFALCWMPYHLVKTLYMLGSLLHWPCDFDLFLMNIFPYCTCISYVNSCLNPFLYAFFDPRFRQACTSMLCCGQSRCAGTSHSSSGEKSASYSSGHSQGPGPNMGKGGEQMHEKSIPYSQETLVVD
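Material: CHO-K1 APJ beta-arrestin complementation cell line; Input: cell density 1000 per well; Incubation: compound stimulation 90 min at 25 °C, detection 60 min; Signal: luminescence from split beta-galactosidase complementation, Galacton Star/Emerald II substrate; Controls: DMSO-only wells as negative, 10 nM Apelin-13 as positive control.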
CCR6 antag: blocks CCL20-driven beta-arrestin recruitment at human CCR6; P51684; CHO-K1 CCR6 PathHunter beta-arrestin, luminescence, CCL20-stimulated; inhibition, % at 20 µM; actives 0.49% (n = 340,000);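 active = compounds whose inhibition of the agonist-driven luminescence signal at 20 µM reaches about 50%, limit read from the data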;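 also: cells stimulated with CCL20 at 14 nM final; plate controls were DMSO with CCL20 for no effect and DMSO without agonist for full effect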
EBI2 block: antagonists of human EBI2 receptor | EBI2 beta-arrestin recruitment, luminescence, 7a,25-OHC stimulated | inhibition, % at 5 µM | actives 0.81% (n = 360,000) | AID 651636; in the data active = inhibition above about 38%;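 also: enzyme fragment complementation signal reports receptor beta-arrestin coupling in cells; 0% = agonist plus DMSO wells and 100% = wells without agonist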
CXCR6 block: blocks human CXCR6 beta-arrestin recruitment. O00574. CHO-K1 PathHunter CXCR6 beta-arrestin, luminescence. inhibition, % at 20 µM. actives 0.36% (n = 360,000); in the data active = inhibition above about 34%, passing the limit was not always enough;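 also: antagonist mode with CXCL16 agonist at 10 nM final; 0% = 10 nM CXCL16 with DMSO and 100% = unstimulated wells without agonist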
APJ antag: antagonists of human APJ apelin receptor; P35414; CHO-K1 APJ beta-arrestin complementation, luminescence; inhibition, % at 20 µM; actives 0.32% (n = 330,000); AID 2521;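 active = inhibition above about 40% at 20 µM, limit read from the data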;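 also: cells challenged with 10 nM apelin-13 agonist together with compound; plate controls were apelin-13 plus DMSO wells for no effect and DMSO wells lacking apelin-13 for full effect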
* = called active by the depositor.

How did O=[N+]([O-])c1cc(F)cc(F)c1Nc1ccc(F)cc1 do in these assays?
CCR6 antag: 1; EBI2 block: -5; CXCR6 block: -5

How did CCOC(=O)Nc1ccc2c(CN3CCN(S(=O)(=O)c4ccccc4F)CC3)cc(=O)oc2c1 do in these assays?
APJ ag: 6; CCR6 antag: 3; EBI2 block: -8; CXCR6 block: 3; APJ antag: 13

How did COc1cc(/C=C/c2cc(OC(C)=O)c3ccccc3n2)c(OC(C)=O)c([N+](=O)[O-])c1 do in these assays?
APJ ag: -7; CCR6 antag: 63*; EBI2 block: 15; CXCR6 block: 31; APJ antag: 39

Results for COc1ccc(NC(=O)/C(Cl)=C(/Cl)S(=O)(=O)Cc2ccccc2)cn1 ?
CCR6 antag: 25; EBI2 block: 61*; CXCR6 block: 34

What do the screens show for `COc1ccc(C[C@H]2c3cc(O)c(OC)cc3CC[N+]2(C)[O-])cc1O` (some centres not stated)?
APJ ag: -12; CCR6 antag: 59*; EBI2 block: -6; CXCR6 block: 30; APJ antag: 21

How did COc1cc(/C=C2/C(=O)NN(c3cccc(F)c3)C2=O)ccc1OC(=O)c1ccco1 do in these assays?
APJ ag: -3; CCR6 antag: 0; EBI2 block: -20; CXCR6 block: 40*; APJ antag: -1

What do the screens show for `CC(=O)c1c(N)[nH]c(-c2ccccc2)nc1=S`?
APJ ag: -9; CCR6 antag: 57*; EBI2 block: 0; CXCR6 block: 16; APJ antag: 24

How did Cc1ccc(NC(=O)C2CCN(S(=O)(=O)c3ccc4c(c3)OCCCO4)CC2)nc1 do in these assays?
APJ ag: -2; CCR6 antag: 2; EBI2 block: -8; CXCR6 block: -11; APJ antag: 16

Results for COc1ccc(N=C2S/C(=C\c3ccc(Cl)c([N+](=O)[O-])c3)C(=O)N2CCN(C)C)cc1 ?
APJ ag: 0; CCR6 antag: 25; EBI2 block: 62*; CXCR6 block: 17; APJ antag: 19

Results for O=C(O)Cc1ccc2c(c1)Cc1cccnc1O2 ?
EBI2 block: -6; CXCR6 block: 1

How did CCc1ccc(S(=O)(=O)/N=C2\C=CC(=O)c3ccccc32)cc1 do in these assays?
APJ ag: 5; APJ antag: -33

How did Cc1ccc(/C=C/S(=O)(=O)NCC(=O)OCC(=O)NCc2ccccc2)cc1 do in these assays?
APJ ag: 3; CCR6 antag: -5; EBI2 block: -1; CXCR6 block: -9; APJ antag: 8

How did O=C1NC(=S)SC1=C1CCCCCC1 do in these assays?
APJ ag: -4; CCR6 antag: 51*; EBI2 block: -2; CXCR6 block: 5; APJ antag: 17

How did O=C(N/N=C/c1cccc2nccnc12)c1ccccc1O do in these assays?
APJ ag: -10; CCR6 antag: 66*; EBI2 block: -6; CXCR6 block: 40; APJ antag: 34

Results for NC(=S)N/N=C/c1ccccc1 ?
APJ ag: -2; CCR6 antag: -6; EBI2 block: -2; CXCR6 block: -1; APJ antag: 3

What do the screens show for `COc1ccc(CS(=O)(=O)/C(Cl)=C(/Cl)C(=O)Nc2ccc(OC)nc2)cc1`?
APJ ag: -5; CCR6 antag: 28; EBI2 block: 72*; CXCR6 block: 40; APJ antag: 18

Results for CC1=C(C(=O)N(C(C)C)C(C)C)CC(CC(=O)NCCCCc2ccccc2)C(=O)N1Cc1ccc(F)cc1 (configuration not stated) ?
EBI2 block: 18; CXCR6 block: 1

What do the screens show for `CCC(CC)NC(=O)c1cc(S(=O)(=O)N2CCCCC2)ccc1N1CCOCC1`?
APJ ag: 10; CCR6 antag: 2; EBI2 block: 1; CXCR6 block: 5; APJ antag: -2

How did CCN1C(=O)/C(=C/C=C2\N(CC)c3cc(S(=O)(=O)N(C)C)ccc3N2c2ccccc2)SC1=S do in these assays?
APJ ag: -5; CCR6 antag: 67*; EBI2 block: 34; CXCR6 block: 52*; APJ antag: 27

How did CC[C@H]1c2[nH]c3ccccc3c2C[C@H]2C(=O)N(c3ccc(F)cc3)C(=O)N21 do in these assays?
APJ ag: 3; CCR6 antag: -1; EBI2 block: 48*; CXCR6 block: -8; APJ antag: -12

Results for NC(=O)CC(NC(=O)Cc1ccc(Cl)cc1)c1ccc(NC2CCCCCCC2)c([N+](=O)[O-])c1 (configuration not stated) ?
APJ ag: -6; CCR6 antag: 7; EBI2 block: -22; CXCR6 block: 9; APJ antag: 4

How did COc1cccc(C(NC(C)=O)c2nc(-c3ccccc3C)cs2)c1 (configuration not stated) do in these assays?
EBI2 block: 7; CXCR6 block: -1

Results for O=C(OCn1ncc(Cl)c(Cl)c1=O)c1ccccc1Cl ?
CCR6 antag: 22; EBI2 block: 51*; CXCR6 block: 31

What do the screens show for `COC(=O)C1(Cc2cc(-c3ccccc3)no2)CCN(C(=O)OC(C)(C)C)CC1`?
APJ ag: -4; CCR6 antag: 9; EBI2 block: -11; CXCR6 block: 1; APJ antag: 7

How did CCc1ccc2cc(F)cc(F)c2n1 do in these assays?
EBI2 block: -11; CXCR6 block: 2

What do the screens show for `Brc1ccccc1OCCOc1cccc2cccnc12`?
APJ ag: -2; CCR6 antag: 15; EBI2 block: 18; CXCR6 block: 3; APJ antag: -13

What do the screens show for `Cc1ccc(S(=O)(=O)NC2=C(N3CCN(Cc4ccccc4)CC3)C(=O)c3ccccc3C2=O)cc1`?
APJ ag: 2; CCR6 antag: 54*; EBI2 block: 2; CXCR6 block: 5; APJ antag: -33

What do the screens show for `CCCN(CC(=O)Nc1ccccc1C)C(=O)COc1ccc2c(c1)CCC2`?
APJ ag: -4; CCR6 antag: 17; EBI2 block: 5; CXCR6 block: 3; APJ antag: 11

Results for CC(=NNc1nc2ccccc2s1)c1ncccn1 ?
CCR6 antag: 40; EBI2 block: 57*; CXCR6 block: 54*

Results for C=CCN(CC=C)C(=S)NC(=O)c1ccc(OC)cc1 ?
APJ ag: -4; CCR6 antag: 24; EBI2 block: -4; CXCR6 block: 8; APJ antag: 17

What do the screens show for `CNC(=O)c1nn(C)c(=O)[nH]c1=O`?
CCR6 antag: 9; EBI2 block: 9; CXCR6 block: 0

What do the screens show for `COC(=O)C1CN(S(=O)(=O)c2ccc(C)cc2)CCN1S(=O)(=O)c1ccc(C)cc1` (configuration not stated)?
APJ ag: -3; CCR6 antag: 8; EBI2 block: 55*; CXCR6 block: 2; APJ antag: 12

How did Cc1cc(N/N=C/c2ccc(O)cc2O)nc(-n2nc(C)cc2C)n1 do in these assays?
CCR6 antag: 93*; EBI2 block: 84*; CXCR6 block: 92*

Results for O=[N+]([O-])c1ccc(C2CCCC/C2=N/O)c([N+](=O)[O-])c1 (configuration not stated) ?
APJ ag: 0; CCR6 antag: 3; EBI2 block: -4; CXCR6 block: 2; APJ antag: -11
